The entries come from a sample that favours hits as a whole.
NOD2 RIPK2 PPI – NOD2-RIPK2 protein interaction inhibition. 360,000 tested, 0.38% active. CHO BLA complementation NOD2-RIPK2, CCF4 ratio. O43353. inhibition, % at 4.98 µM; in the data active = inhibition above about 21%
Target sequence (O43353 whole entry, looked up): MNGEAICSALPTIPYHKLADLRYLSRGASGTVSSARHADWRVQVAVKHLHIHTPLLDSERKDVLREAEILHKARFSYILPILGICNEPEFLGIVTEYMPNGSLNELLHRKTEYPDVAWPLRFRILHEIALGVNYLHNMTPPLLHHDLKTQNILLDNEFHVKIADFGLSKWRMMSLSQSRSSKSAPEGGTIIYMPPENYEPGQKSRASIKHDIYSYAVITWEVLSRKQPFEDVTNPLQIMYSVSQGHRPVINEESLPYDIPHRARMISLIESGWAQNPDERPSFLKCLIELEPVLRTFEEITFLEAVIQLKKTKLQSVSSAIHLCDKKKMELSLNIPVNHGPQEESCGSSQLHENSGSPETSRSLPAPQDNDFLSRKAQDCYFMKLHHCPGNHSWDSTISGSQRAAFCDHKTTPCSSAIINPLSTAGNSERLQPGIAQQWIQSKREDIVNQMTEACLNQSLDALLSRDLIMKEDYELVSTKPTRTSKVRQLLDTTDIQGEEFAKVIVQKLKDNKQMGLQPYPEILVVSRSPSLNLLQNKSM
CHOP inh – blocks CHOP induction under ER stress; CHO-K1 CHOP-promoter luciferase, tunicamycin-induced, 15-18 h; 220,000 tested, 3.8% active; inhibition, % at 10 µM;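 active = compounds that reduced the stress-induced luciferase reporter signal by more than about 70% of percent inhibition, limit read from the data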
UPR XBP1 act – activators of adaptive arm of unfolded protein response (XBP1) | activation, % at 20 µM | 330,000 tested, 0.33% active | AID 463104 | CHO-XBP1 luciferase reporter, IRE1-XBP1 UPR activation, luminescence; percent of tunicamycin response, DMSO as zero;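 active = versus positive control, 20 µM dose yields 30% or more activation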
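Material: CHO-XBP1 cells stably carrying IRE1-XBP1-driven luciferase reporter / Amount: 1000 cells per well / Compound: 20 µM, 1% DMSO / Times: 6 h treatment, 37 °C / Detection: luciferase luminescence / Measure: % activation of reporter signal versus tunicamycin and DMSO controls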
TLR4 MyD88 comp – TLR4-MyD88 interaction inhibition in cells; inhibition, % at 8.4 µM; AID 861; 200,000 tested, 0.18% active; HeLa CL3-4 TLR4/MyD88 BLA complementation, FRET ratio; O00206+Q99836; in the data active = inhibition above about 25%
TLR9-MyD88 block – blocks human TLR9 binding to MyD88; Q9NR96+Q99836; AID 504734; CHO BLA complementation TLR9-MyD88, CCF4 FRET ratio; 340,000 tested, 0.21% active; inhibition, % at 4.98 µM;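 active = inhibition above the mean over all tested compounds plus 3 SD, cut at about 21% in these data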
UPR CHOP act – activators of apoptotic arm of unfolded protein response (CHOP); CHO-CHOP luciferase reporter, UPR activation, luminescence; percent of tunicamycin response over DMSO baseline; activation, % at 10 µM; 330,000 tested, 0.34% active;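 active = at 10 µM dose, activation of 40% or more, normalized to positive control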
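Test system: CHO-CHOP cells, stable luciferase reporter of PERK-eIF2a-CHOP signalling | Quantity: 500 CHO-CHOP cells per well | Buffer or medium: F12 plus 10% serum | Compound dosing: 10 µM single point, 0.5% DMSO | Schedule: 6 h compound treatment, 37 °C | Signal: Luciferase luminescence | Control set: Tunicamycin high control, DMSO low control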
CHOP UPR conf – confirmation of apoptotic unfolded protein response (CHOP) activators; CHO-CHOP cells, CHOP-luciferase reporter luminescence; percent of tunicamycin response, DMSO as zero; AID 463112; 1,000 tested, 64% active; shares compounds with UPR CHOP act; activation, % at 10 µM; in the data active = activation above about 33%
XBP1 UPR conf – confirmation of adaptive unfolded protein response (XBP1) activators; shares compounds with UPR XBP1 act; CHO-XBP1 IRE1-XBP1 luciferase reporter, luminescence; activation, % at 20 µM; 1,000 tested, 63% active;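 active = reporter signal at least 30% of the positive control's activation in two or more of four replicate wells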
A number is an active result; – = inactive; · = not tested or not shown.

SMILES | NOD2 RIPK2 PPI | CHOP inh | UPR XBP1 act | TLR4 MyD88 comp | TLR9-MyD88 block | UPR CHOP act | CHOP UPR conf | XBP1 UPR conf
Cc1cc(C)nc(SCc2ccc(C(=O)N/N=C/c3cccc(O)c3O)cc2)n1 | – | – | 53 | – | – | 140 | 77 | 52
COCCOC(=O)c1c(C)oc2ccc(OC(=O)c3cccs3)cc12 | – | – | – | – | – | – | · | ·
COc1ccc(-c2cc(=O)oc3c(C)c(OC(=O)c4cccs4)ccc23)cc1 | – | 80 | 80 | – | – | 66 | 89 | 114
CCOC(=O)C1=C(C)NC(C)=C(C(=O)OCC)C1/C=C/c1ccccc1OC | – | – | – | – | – | – | · | ·
COc1ccc(CCNC(=O)C2CCN(Cc3nc(-c4ccccc4C)oc3C)CC2)cc1OC | – | – | – | – | – | – | · | ·
CSc1cc(-c2ccccc2)n(Cc2c(Cl)cccc2Cl)c(=O)c1C#N | – | · | – | – | – | – | · | ·
COC(=O)c1ccc(C(=O)OC)c(NC(=O)CSc2cccc[n+]2[O-])c1 | – | – | – | – | – | 87 | 122 | ·
O=C(COc1ccc(/C=N/NC(=O)c2cc3ccccc3o2)cc1Br)Nc1ccccc1 | – | – | 107 | – | – | 275 | 58 | 45
COc1ccc(N2CCN(C(=O)COC(=O)c3ccc(-n4nc(C)cc4C)cc3)CC2)cc1 | – | · | – | · | – | – | · | ·
C#CCn1c(=NC(=O)c2ccc(S(=O)(=O)N3CCc4ccccc4C3)cc2)sc2cc(S(N)(=O)=O)ccc21 | – | 110 | 58 | – | – | 82 | – | 83
CC(=O)c1cccc(N=Cc2c(O)c3ccccc3oc2=O)c1 | – | · | 147 | · | – | 159 | 35 | 93
CN(c1nc2nonc2nc1NC1CC1)C1CCOC1 (centres undefined) | – | – | – | – | – | – | · | ·
CCOc1ccccc1-n1c(SCC(=O)Nc2ccc(CC)cc2)nc2n[nH]c(C)c2c1=N | · | 96 | 246 | – | · | 181 | 107 | 233
CCOC(=O)c1cc2c(=O)n3ccccc3nc2n(Cc2ccco2)c1=NC(=O)c1ccc(OC)cc1 | – | – | – | – | – | – | · | ·
O=C1c2ccccc2C(=O)C1c1ccccn1 | – | – | – | · | – | – | · | ·
O=C1c2ccccc2C(=O)N1/N=C/c1ccc(O)c(O)c1 | – | 70 | 72 | – | – | 54 | – | 37
CC1CCN(C(=O)CSc2nnc(CSc3ncccn3)n2C)CC1 | – | – | – | – | – | – | · | ·
Fc1ccccc1N1CCN(C(c2ccnc3ccccc23)c2nnnn2-c2ccc3c(c2)OCCO3)CC1 (centres undefined) | – | · | · | · | · | · | · | ·
CCC1CCCCN1S(=O)(=O)c1ccc(C(=O)Nc2nnc(C3CC3)o2)cc1 (centres undefined) | – | · | – | · | – | – | · | ·
COc1ccc(Nc2nc(N3CCOCC3)nc(N3CCOCC3)n2)cc1Cl | – | · | – | · | – | – | · | ·
CCOC(=O)Cc1csc(/N=C/c2c(O)n(-c3ccc(C)c(C)c3)c(=O)c3ccccc23)n1 | – | – | 95 | – | – | 66 | 63 | 155
COc1cc(/C=C(\C#N)C(=O)NC2CCCCC2C)ccc1OS(=O)(=O)c1ccc(C)cc1 (centres undefined) | – | – | – | – | – | 76 | – | ·
CC1(C)CN(C2CCCCC2)C(=O)[C@H]1CC(=O)Nc1ccc(Br)cc1 | – | · | · | · | – | · | · | ·
O=[N+]([O-])c1ccc(Cl)cc1Sc1nc2ccccc2o1 | – | – | – | – | – | – | · | ·
Cc1ccc(C(=O)Cn2c(C(=O)/C=C/c3ccccc3)nc3ccccc32)cc1 | – | – | 32 | – | – | 249 | 325 | 46
SMILES | NOD2 RIPK2 PPI | CHOP inh | UPR XBP1 act | TLR4 MyD88 comp | TLR9-MyD88 block | UPR CHOP act | CHOP UPR conf | XBP1 UPR conf
CC(C)c1cccc(-c2ccc3c(c2)S(=O)(=O)c2cccc(C(=O)NCc4ccccc4Cl)c2C3=O)c1 | – | · | 99 | · | – | 49 | 34 | 109
COc1ccc(C(=O)C(CN2CCOCC2)c2ccccc2)cc1 (centres undefined) | – | – | – | – | – | 45.7 | 35.5 | ·
O=S1(=O)CCN(C2CCCCCCC2)CC1 | – | · | · | · | – | · | · | ·
CCOC(=O)N1CCN(S(=O)(=O)c2ccc(C(=O)Nc3nc4c(s3)CC(C)CC4)cc2)CC1 (centres undefined) | – | 93 | 62 | – | – | 64 | 96 | 116
CN(c1ccccc1)S(=O)(=O)c1cccc(C(=O)NCCc2ccc(O)c(O)c2)c1 | – | – | 97 | – | – | 93 | 82 | 64
O=C(NC(=S)Nc1ccc(NC(=O)c2cccs2)cc1)c1cc2ccccc2o1 | – | 76 | 121 | – | – | 57 | 46 | 106
Cc1ccc2nc3n(c(=O)c2c1)-c1cc2ccccc2cc1C(=O)NC3Cc1ccccc1 (centres undefined) | – | · | · | · | – | · | · | ·
COc1cc(SC#N)ccc1N=Cc1c(C)[nH]n(-c2ccc(C)c(C)c2)c1=O | – | 107 | 54 | – | – | 68 | 39 | 73
CC1(C)CC(=O)C/C(=N/NC(=O)c2ccc(-c3ccccc3)cc2)C1 | – | – | – | – | – | – | · | ·
CSc1ccc(OCC(=O)Nc2ccc(N3CCOCC3)c(Cl)c2)cc1 | – | · | – | · | – | – | · | ·
CC(C)(CC(=O)O)CC(=O)N1CCCN(c2nccc(C(F)(F)F)n2)CC1 | – | · | – | · | – | – | · | ·
COc1cc(/C=C/C(=O)N2C(=O)c3cccc(N)c3C2=O)cc(OC)c1OC | – | 94 | – | – | – | 68 | 53 | ·
CC[C@@H]1C(=O)[C@H](Cc2ccccc2)[C@H]2CCCC(=O)N3CC[C@@H]1[C@@H]23 | – | · | · | · | – | · | · | ·
CCN(CC)S(=O)(=O)c1ccc(-c2nnc(SCC(=O)N3CCc4ccccc43)o2)cc1 | – | · | 209 | · | – | 70 | – | –
O=C(Nc1ccc(-c2nc3ccccc3o2)cc1)c1ccc2c(c1)OCO2 | – | 85 | 88 | – | – | 46 | – | –
CC1(C)C=Cc2c(c3c(c4c(=O)c(-c5ccc(O)cc5)coc24)OC(C)(C)CC3)O1 | – | 92 | 54 | – | – | 87 | 44 | 64
CCOC(=O)c1c(NC(=O)CN2C(=O)NC(C)(c3ccc(Cl)cc3)C2=O)sc(C(=O)NC)c1C (centres undefined) | – | – | – | – | – | – | · | ·
N=c1c(-c2nc3ccccc3[nH]2)cc(C(=O)c2ccco2)nn1-c1ccccc1 | – | – | 33 | – | – | 153 | 148 | –
